From ChEMBL document CHEMBL1150199, “Preparation, characterization, and antiviral activity of microbial metabolites of stemodin” (J Nat Prod, 1991)
Values after ≈ are worked out from the molar mass of the structure shown. Active and inactive are the calls of the source. The calls are words filed in the database; no cut-off is given here.

How the values were obtained:
[1] = Cytotoxicity against african green monkey Vero cells after 66 hrs; assay type: cell-based; details: chlorocebus sabaeus
Summary of the method: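 Confluent Vero monolayers in DMEM with 10% calf serum received triplicate serial dilutions of DMSO-dissolved samples at 1–100 µg/ml, with higher levels where needed. The cytotoxic concentration is reported as CD50.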

[2] = test system: Human alphaherpesvirus 1; assay: Antiviral activity against HSV1 in african green monkey Vero cells assessed as reduction in number of plaques at 0.005 mg/ml after 66 hrs; assay type: functional; design: scale not given: the % may be the effect or the level left
Summary of the method: (§1)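 Vero cells seeded at 2 × 10^4 per 200 µl well in DMEM with 10% calf serum, grown to confluence at 37° under ~15% CO2. Medium replaced with compound dilutions in triplicate, each well inoculated with 30 PFU HSV-1. Incubated 66 h, then formaldehyde-fixed and crystal violet-stained. Plaque reduction was scored visually.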

[3] = test system: Human alphaherpesvirus 1; assay: Antiviral activity against HSV1 in african green monkey Vero cells assessed as reduction in number of plaques at 0.1 mg/ml after 66 hrs; assay type: functional; design: scale not given: the % may be the effect or the level left; summary of the method: as §1
[4] = test system: Human alphaherpesvirus 1; assay: Antiviral activity against HSV1 in african green monkey Vero cells assessed as reduction in number of plaques after 66 hrs; assay type: functional, organism-based
Summary of the method: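 Confluent Vero monolayers were seeded at 2 × 10^4 cells/well in DMEM with 10% calf serum. Samples were dissolved in DMSO, diluted in medium and added in triplicate at 100, 50, 20, 10, 5, 2 and 1 µg/ml, with 30 PFU HS-1 per well. Wells were incubated 66 h at 37° under ~15% CO2, then formaldehyde-fixed, crystal violet-stained and scored visually. The value is the lowest concentration giving the stated % plaque reduction.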

C[C@]1(CO)C[C@H](O)C[C@@]2(C)[C@H]1CC[C@H]1C[C@H]3C[C@]12CC[C@@]3(O)CO
CC50 at 66 h [1]: > 399 µg/mL

C[C@@]1(CO)[C@H](O)CC[C@@]2(C)[C@H]1CC[C@H]1C[C@@H]3C[C@@]12CC[C@]3(O)CO [APHIDICOLIN]
Activity [2]: 100% | CC50 at 66 h [1]: 200 µg/mL (≈ 591 µM)

CC1(C)C[C@H](O)C[C@@]2(C)[C@H]1CC[C@H]1C[C@@]3(O)C[C@]12CC[C@]3(C)O
CC50 at 66 h [1]: 150 µg/mL (≈ 465 µM) | Activity [3]: 27%

CC1(C)C[C@H](O)C[C@@]2(C)[C@H]1CC[C@@]1(O)C[C@H]3C[C@]12CC[C@]3(C)O
CC50 at 66 h [1]: 300 µg/mL (≈ 930 µM) | Activity [3]: 93%

C[C@@]1(CO)C[C@H](O)C[C@@]2(C)[C@H]1CC[C@H]1C[C@H]3C[C@]12CC[C@]3(C)O
CC50 at 66 h [1]: 200 µg/mL (≈ 620 µM) | Activity [3]: 67%

C[C@@]1(CO)C[C@H](O)C[C@@]2(C)[C@H]1CC[C@@]1(O)C[C@H]3C[C@]12CC[C@]3(C)O
Activity [4]: inactive | CC50 at 66 h [1]: 660 µg/mL (≈ 1950 µM)

C[C@@]1(CO)C[C@H](O)C[C@@]2(C)[C@H]1CC[C@H]1C[C@H]3[C@H](O)[C@]12CC[C@]3(C)O
Activity [4]: inactive | CC50 at 66 h [1]: 70 µg/mL (≈ 207 µM)

CC1(C)C[C@H](O)C[C@@]2(C)[C@H]1C[C@H](O)[C@H]1C[C@H]3C[C@]12CC[C@]3(C)O
Activity [4]: inactive | CC50 at 66 h [1]: 70 µg/mL (≈ 217 µM)

CC1(C)C[C@H](O)C[C@@]2(C)[C@H]1C[C@@H](O)[C@H]1C[C@H]3C[C@]12CC[C@]3(C)O
CC50 at 66 h [1]: 200 µg/mL (≈ 620 µM) | Activity [3]: 33%

CC1(C)C[C@H](O)C[C@@]2(C)[C@H]1C[C@H](O)[C@@]1(O)C[C@H]3C[C@@]21CC[C@]3(C)O
Activity [4]: inactive | CC50 at 66 h [1]: 40 µg/mL (≈ 118 µM)

CC1(C)C[C@H](O)C[C@@]2(C)[C@H]1CC[C@H]1C[C@H]3C[C@]12CC[C@]3(C)O [STEMODIN]
CC50 at 66 h [1]: 40 µg/mL (≈ 131 µM)

C[C@]1(CO)C[C@H](O)C[C@@]2(C)[C@H]1CC[C@H]1C[C@H]3C[C@]12CC[C@]3(C)O
CC50 at 66 h [1]: > 399 µg/mL
